The values below come from ChEMBL document CHEMBL4765301, “Discovery of novel TNNI3K inhibitor suppresses pyroptosis and apoptosis in murine myocardial infarction injury” (Eur J Med Chem, 2020).

Each structure is given as a SMILES string. Activity calls are given as the source filed them. No cut-off for these calls is given here.

Data set [1] relates to Mus musculus. Put plainly: Cardioprotective activity in C57BL/6 mouse model of myocardial infarction assessed as reduction in infarct area at 25 mg/kg, ip administered for 28 days and measured on day 28 by TTC staining based fluorescence microscopy. The note with it: time 28.0 day. It is filed as functional, organism-based. The essentials:
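Male C57BL/6 mice (5-6 weeks); MI by permanent LAD ligation under ip ketamine (100mg/kg)/xylazine (10mg/kg) with ventilation; sham group operated without LAD occlusion. Post-MI mice randomised to sham, normal saline or inhibitor groups (n=4); 25 mg/kg given ip every two days. Hearts assessed after 28 days: TTC staining (infarct yellow-white, viable red), Masson's trichrome (blue collagen) and H&E.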

The test system of data set [2] is H9c2. Put plainly: Inhibition of JNK phosphorylation in rat H9c2 cells at 0.5 to 1 uM by Western blot analysis. The data set is classed as cell-based. Conditions: dose 0.5-1 µM. The essentials: (§1)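 H9c2 cells under OGD were treated with saline or 0.5 or 1.0 µM inhibitor. Cells were trypsinised, washed in cold PBS, lysed in RIPA with sonication and centrifuged 30 min. Total protein was quantified and separated by SDS-PAGE, then transferred to PVDF. Blots were probed with primary and secondary antibodies and detected by ECL.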
(Immunoblotting shows a protein as a band on a membrane.)

Data set [3] concerns the target T1, Serine/threonine-protein kinase TNNI3K (Rattus norvegicus) (UniProt Q7TQP6).
T1 sequence (whole entry): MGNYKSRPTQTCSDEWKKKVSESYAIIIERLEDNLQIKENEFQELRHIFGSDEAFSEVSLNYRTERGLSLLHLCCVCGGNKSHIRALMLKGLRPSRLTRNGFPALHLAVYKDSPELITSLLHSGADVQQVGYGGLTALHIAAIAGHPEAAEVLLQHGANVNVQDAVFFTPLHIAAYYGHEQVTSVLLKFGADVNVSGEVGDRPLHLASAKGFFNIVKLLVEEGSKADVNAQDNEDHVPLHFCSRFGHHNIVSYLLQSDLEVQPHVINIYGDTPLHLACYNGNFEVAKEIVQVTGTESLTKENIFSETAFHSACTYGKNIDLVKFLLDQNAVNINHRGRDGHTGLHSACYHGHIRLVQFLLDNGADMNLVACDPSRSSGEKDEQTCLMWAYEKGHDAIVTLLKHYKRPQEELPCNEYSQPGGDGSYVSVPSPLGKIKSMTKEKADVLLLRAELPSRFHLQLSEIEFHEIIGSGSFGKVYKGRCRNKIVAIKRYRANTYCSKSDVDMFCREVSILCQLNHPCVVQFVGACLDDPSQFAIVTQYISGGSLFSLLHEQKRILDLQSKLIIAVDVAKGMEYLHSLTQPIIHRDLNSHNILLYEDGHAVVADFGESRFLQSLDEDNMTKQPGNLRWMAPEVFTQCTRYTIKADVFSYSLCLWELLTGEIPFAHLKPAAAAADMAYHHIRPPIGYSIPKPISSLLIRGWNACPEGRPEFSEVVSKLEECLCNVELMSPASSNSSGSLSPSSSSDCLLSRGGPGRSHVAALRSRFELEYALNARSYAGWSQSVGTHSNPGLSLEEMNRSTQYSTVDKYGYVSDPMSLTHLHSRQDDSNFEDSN
Put plainly: Inhibition of TNNI3K in rat H9c2 cells assessed as reduction in p38 phosphorylation at 0.5 to 1 uM by Western blot analysis. The data set is classed as cell-based. Conditions: dose 0.5-1 µM. Put shortly:
as §1

The subject of data set [4] is Mus musculus. Put plainly: Cardioprotective activity in C57BL/6 mouse model of myocardial infarction assessed as reduction in left ventricular inflammatory cells at 25 mg/kg, ip administered for 28 days and measured on day 28 by H and E staining based fluorescence microscopy. The data set is classed as functional, organism-based. The note with it: time 28.0 day. The essentials:
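MI made in male C57BL/6 mice (5-6 weeks) by permanent LAD ligation under ip ketamine (100mg/kg)/xylazine (10mg/kg), ventilated. Groups: sham, saline (NS), inhibitor 25 mg/kg ip every two days, n=4. Hearts examined after 28 days; TTC, Masson's trichrome and H&E staining of sections for infarct, collagen/scar, LV inflammatory cells and dilatation.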

Data set [5] concerns H9c2. Put plainly: Inhibition of OGD-induced apoptosis in rat H9c2 cells incubated for 24 hrs by annexinV-FITC and PI staining based flow cytometry analysis. Conditions: dose 0.5-1 µM. The data set is classed as functional, cell-based. In general terms: In flow cytometry, cells or beads pass a laser one at a time.
A short description of data set [6]: Toxicity in C57BL/6 mouse assessed as effect on morphology of main organs at 25 mg/kg, ip administered for 28 days and observed on day 28 by H and E staining based fluorescence microscopy. It is filed as organism-based. Conditions: in vivo, 672 h, time 28 day. The essentials: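 Main organs of MI-model C57BL/6 mice, given 25 mg/kg ip every two days or sham-operated, examined by H&E staining of tissue sections for morphology.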

The target in data set [7] is Vascular endothelial growth factor receptor 1 (Homo sapiens) (UniProt P17948). Put plainly: Inhibition of recombinant human FLT1 (783 to end residues) assessed as residual activity at 1 uM using KKKSPGEYVNIEFG as substrate incubated for 40 mins by [gamma-33P]-ATP scintillation counting based radiometry assay relative to control.
Chain of Vascular endothelial growth factor receptor 1 (Homo sapiens) (P17948 whole entry): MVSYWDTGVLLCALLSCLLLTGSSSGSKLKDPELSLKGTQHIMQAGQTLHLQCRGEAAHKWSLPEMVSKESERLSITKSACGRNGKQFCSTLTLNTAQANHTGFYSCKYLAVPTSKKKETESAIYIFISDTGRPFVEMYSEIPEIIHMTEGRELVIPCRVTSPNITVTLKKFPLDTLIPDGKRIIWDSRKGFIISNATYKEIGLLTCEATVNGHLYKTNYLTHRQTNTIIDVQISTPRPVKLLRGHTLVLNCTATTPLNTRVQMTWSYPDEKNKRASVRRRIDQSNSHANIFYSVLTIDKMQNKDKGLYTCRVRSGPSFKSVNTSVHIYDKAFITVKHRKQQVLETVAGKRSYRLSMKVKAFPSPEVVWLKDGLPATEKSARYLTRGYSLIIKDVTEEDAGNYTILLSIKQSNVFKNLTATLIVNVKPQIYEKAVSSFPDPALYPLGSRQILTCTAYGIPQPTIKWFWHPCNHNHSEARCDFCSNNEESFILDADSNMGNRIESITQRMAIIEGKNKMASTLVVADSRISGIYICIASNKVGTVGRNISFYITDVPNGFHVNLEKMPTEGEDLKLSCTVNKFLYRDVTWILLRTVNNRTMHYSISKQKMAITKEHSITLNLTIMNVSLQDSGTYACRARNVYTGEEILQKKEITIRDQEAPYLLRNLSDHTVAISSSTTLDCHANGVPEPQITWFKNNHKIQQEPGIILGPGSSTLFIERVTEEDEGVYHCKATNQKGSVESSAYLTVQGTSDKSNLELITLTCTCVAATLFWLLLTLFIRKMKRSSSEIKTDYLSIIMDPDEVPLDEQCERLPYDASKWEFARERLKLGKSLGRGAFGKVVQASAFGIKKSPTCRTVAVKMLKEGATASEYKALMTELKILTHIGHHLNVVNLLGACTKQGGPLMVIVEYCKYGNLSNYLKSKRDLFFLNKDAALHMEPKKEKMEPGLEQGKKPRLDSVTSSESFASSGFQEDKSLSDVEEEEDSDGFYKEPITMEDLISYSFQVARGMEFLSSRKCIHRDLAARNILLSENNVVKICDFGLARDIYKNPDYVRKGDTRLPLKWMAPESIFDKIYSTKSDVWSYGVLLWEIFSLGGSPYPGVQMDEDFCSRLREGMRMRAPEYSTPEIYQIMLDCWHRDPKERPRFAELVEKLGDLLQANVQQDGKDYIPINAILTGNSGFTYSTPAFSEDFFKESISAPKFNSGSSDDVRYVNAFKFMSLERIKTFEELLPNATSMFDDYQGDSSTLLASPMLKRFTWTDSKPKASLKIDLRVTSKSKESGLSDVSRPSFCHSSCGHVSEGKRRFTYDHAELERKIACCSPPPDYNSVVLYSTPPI
The test system of data set [8] is H9c2. Put plainly: Cytoprotective activity against OGD-induced cell death in rat H9c2 cells assessed as cell viability at 10 uM incubated for 24 hrs by MTT assay (reference value: 42.08 to 49.11 %). The data set is classed as functional. Conditions: read-out: Activity. (In general: Formazan colour is commonly taken as a measure of viable cells.)
The target in data set [9] is Vascular endothelial growth factor receptor 2 (Homo sapiens) (UniProt P35968). Put plainly: Inhibition of recombinant human KDR (790 to end residues) assessed as residual activity at 1 uM using myelin basic protein as substrate incubated for 40 mins by [gamma-33P]-ATP scintillation counting based radiometry assay relative to control.
Chain of Vascular endothelial growth factor receptor 2 (Homo sapiens) (P35968 whole entry): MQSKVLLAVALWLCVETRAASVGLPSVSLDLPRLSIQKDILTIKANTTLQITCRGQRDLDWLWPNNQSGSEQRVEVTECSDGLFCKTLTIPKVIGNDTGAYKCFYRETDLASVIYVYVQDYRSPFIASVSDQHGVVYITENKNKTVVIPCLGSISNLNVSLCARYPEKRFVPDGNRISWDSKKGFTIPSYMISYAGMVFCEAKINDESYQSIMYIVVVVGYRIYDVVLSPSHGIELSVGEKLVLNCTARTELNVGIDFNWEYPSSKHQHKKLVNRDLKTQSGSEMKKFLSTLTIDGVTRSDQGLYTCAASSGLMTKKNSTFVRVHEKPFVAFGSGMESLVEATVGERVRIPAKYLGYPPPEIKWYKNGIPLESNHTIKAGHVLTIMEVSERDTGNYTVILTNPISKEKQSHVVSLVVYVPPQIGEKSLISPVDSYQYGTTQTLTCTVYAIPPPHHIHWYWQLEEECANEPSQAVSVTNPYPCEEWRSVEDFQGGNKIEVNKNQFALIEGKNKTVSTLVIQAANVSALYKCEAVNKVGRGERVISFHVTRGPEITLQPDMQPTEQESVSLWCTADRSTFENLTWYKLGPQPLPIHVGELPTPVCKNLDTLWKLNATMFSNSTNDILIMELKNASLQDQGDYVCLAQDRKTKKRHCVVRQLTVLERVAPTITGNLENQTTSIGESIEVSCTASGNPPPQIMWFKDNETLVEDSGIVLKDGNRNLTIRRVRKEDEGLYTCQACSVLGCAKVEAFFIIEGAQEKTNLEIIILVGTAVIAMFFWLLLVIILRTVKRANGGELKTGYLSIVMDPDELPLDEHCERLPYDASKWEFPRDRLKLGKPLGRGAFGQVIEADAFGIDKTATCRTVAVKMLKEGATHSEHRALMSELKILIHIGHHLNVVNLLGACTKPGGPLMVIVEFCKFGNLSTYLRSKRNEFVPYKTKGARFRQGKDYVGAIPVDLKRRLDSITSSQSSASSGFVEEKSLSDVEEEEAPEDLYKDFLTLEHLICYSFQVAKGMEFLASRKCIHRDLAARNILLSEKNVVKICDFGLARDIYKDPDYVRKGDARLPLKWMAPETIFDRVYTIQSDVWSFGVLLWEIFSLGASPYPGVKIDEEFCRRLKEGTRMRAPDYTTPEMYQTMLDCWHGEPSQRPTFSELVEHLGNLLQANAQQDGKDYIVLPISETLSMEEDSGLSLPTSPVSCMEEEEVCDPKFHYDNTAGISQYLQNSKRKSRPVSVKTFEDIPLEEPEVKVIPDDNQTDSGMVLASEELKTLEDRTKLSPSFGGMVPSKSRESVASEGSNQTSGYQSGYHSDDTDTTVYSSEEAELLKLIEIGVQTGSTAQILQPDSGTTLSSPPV
The subject of data set [10] is H9c2. Put plainly: Inhibition of OGD-induced apoptosis in rat H9c2 cells assessed as reduction in caspase1 activation at 0.5 to 1 uM by Western blot analysis. It is filed as functional, cell-based. Conditions: dose 0.5-1 µM. The essentials: as §1
Data set [11] has as its target T1, Serine/threonine-protein kinase TNNI3K (Rattus norvegicus). Put plainly: Inhibition of TNNI3K in rat H9c2 cells assessed as reduction in p38 phosphorylation at 0.5 to 1 uM by Western blot analysis. Conditions: dose 0.5-1 µM.

Regarding `CN(C)CCCN1CCc2c(sc3ncnc(Nc4ccc(N(C)C)c(NC(=O)c5ccco5)c4)c23)C1`, the outcome in the data set with Mus musculus [1] and with Mus musculus [4] was Active. Also, the inhibition entry in the data set on H9c2 [2] was “inactive”. Moreover, the inhibition result (in [3]; in the data set with H9c2 [10]; in data set [11]) was “Active” throughout. In addition, the inhibition entry in the data set with H9c2 [5] was “Dose-dependent effect”. In addition, the results for the Activity entry in [6], in [7] and in data set [9] were “Non-Toxic”, 91% and 80%, respectively. Besides, the viability at 10 µM in the data set with H9c2 [8] came out at 89%.
